# Hits are enriched below; roughly 2.7% of the tested compounds scored in any of these assays.
# sPLA2-III inh: human group III sPLA2 inhibitors, primary screen, biochemical, QFRET, BODIPY PC-A2 liposome substrate; 370,000 tested, 0.56% active; Group 3 secretory phospholipase A2 (Homo sapiens), Q9NZ20; inhibition, % at 12.2 µM; QFRET BODIPY PC-A2 liposome hydrolysis, fluorescence;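 active = inhibition above mean plus 3 SD of compounds lying within the high and low control bounds, cut at about 19% in these data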;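 note: 0% = median of test compound wells and 100% = no enzyme DMSO wells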
# Target sequence (Q9NZ20 whole entry, looked up): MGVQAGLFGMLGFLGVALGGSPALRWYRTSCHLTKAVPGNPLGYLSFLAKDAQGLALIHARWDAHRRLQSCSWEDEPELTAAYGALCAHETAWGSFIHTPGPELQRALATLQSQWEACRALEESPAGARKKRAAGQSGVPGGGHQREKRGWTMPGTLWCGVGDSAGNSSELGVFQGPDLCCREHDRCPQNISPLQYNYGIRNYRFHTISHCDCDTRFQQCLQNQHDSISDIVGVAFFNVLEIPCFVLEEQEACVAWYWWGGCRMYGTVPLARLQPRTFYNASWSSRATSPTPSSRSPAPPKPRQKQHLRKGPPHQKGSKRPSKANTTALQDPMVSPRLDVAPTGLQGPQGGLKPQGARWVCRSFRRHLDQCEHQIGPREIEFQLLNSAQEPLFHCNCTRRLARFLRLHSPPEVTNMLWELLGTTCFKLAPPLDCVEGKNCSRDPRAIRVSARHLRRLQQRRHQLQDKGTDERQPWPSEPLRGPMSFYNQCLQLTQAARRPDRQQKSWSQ
# ARFGAP1 inh: inhibitors of rat ARFGAP1 GAP activity, primary screen, biochemical, fluorescence polarization, GDP tracer; ADP-ribosylation factor GTPase-activating protein 1 (Rattus norvegicus), Q62848; Arfgap1-stimulated ARF1 GTP hydrolysis, GDP FP detection; inhibition, % at 16.5 µM; 360,000 tested, 0.26% active;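 active = inhibition above a per-plate limit, mean inhibition of low control wells plus 3 SD, cut at about 25% in these data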;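 note: 0% = DMSO wells with enzyme and 100% = wells lacking Arfgap1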
# Target sequence (Q62848 1-136 limits assumed): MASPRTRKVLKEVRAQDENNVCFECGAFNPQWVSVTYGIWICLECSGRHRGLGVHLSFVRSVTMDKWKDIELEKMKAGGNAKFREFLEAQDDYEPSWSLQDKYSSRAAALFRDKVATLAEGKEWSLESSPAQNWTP
#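 Material: rat Arfgap1 GAP domain (His6, aa 1-136), purified enzyme. Also added: human ARF1(Δ1-17)-GTP substrate. Compound dosing: 16.5 µM single point, 1.26% DMSO. Timing: enzyme reaction 120 min at 25 °C after 20 min preincubation. Signal: GDP detection by fluorescence polarization. Read-out basis: percent inhibition of GAP-stimulated GDP formation, scaled between DMSO and no-Arfgap1 medians.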
# ASAP1 inh: inhibitors of human ASAP1 ArfGAP activity, primary screen, biochemical, fluorescence polarization. AID 624377, 2012. ASAP1-stimulated ARF1 GTP hydrolysis, GDP FP detection. 360,000 tested, 0.19% active. inhibition, % at 16.5 µM; in the data active = inhibition above about 25%;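 note: 0% = vehicle with enzyme and substrate and 100% = no enzyme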
# Rev-erbA mod: modulators of Rev-erb alpha DNA binding, primary screen, biochemical, FITC-DNA, fluorescence polarization, uHTS. Nuclear receptor subfamily 1 group D member 1 (Homo sapiens), P20393. Rev-erbα–FITC-DNA binding, 90 min. activity, % at 10 µM. 370,000 tested, 0.79% active. AID 1259318, 2017;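 active = activity above about 14%, limit read from the data; passing the limit was not always enough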;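 note: 0% = DMSO wells with 35 nM protein and 100% = DMSO wells with 750 nM protein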
# bovine MsrA act: bovine MsrA enzyme activators, primary screen, biochemical, absorbance, HTS | AID 602163, 2012 | Methionine sulfoxide reductase A (Bos taurus) | 360,000 tested, 0.3% active | activation, % at 10.6 µM | purified bovine MsrA, absorbance read-out; in the data active = activation above about 7.5%;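 note: 0% = vehicle and 100% = reference activator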
# MsrA inhibitor: bovine MsrA enzyme inhibitors, primary screen, biochemical, absorbance, HTS | purified bovine MsrA, absorbance read-out | inhibition, % at 15.5 µM | 360,000 tested, 0.75% active | AID 651718, 2012; in the data active = inhibition above about 4.5%;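 note: 0% = vehicle wells with enzyme and 100% = reference inhibitor wells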
# Rev-erbA confirm: modulators of Rev-erb alpha DNA binding, confirmation, biochemical, FITC-DNA, fluorescence polarization, single point; 90 min; activation, % at 25 µM; 3,000 tested, 61% active; shares compounds with Rev-erbA mod; AID 1259319, 2017;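 active = activation at or above a set limit, or at least 3 SD above the negative control mean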;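 note: 0% = 35 nM protein with DMSO and 100% = 750 nM protein high control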
# RORg DNA counter: modulation of RORgamma DNA binding, dose response, counter-screen for Rev-erb alpha modulator project, biochemical, fluorescence polarization, FITC-DNA. shares compounds with Rev-erbA mod. purified RORgamma protein-FITC-DNA binding. IC50, µM. 910 tested, 8% active. AID 1259320, 2017;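 active = Compounds whose fitted half-maximal concentration for disrupting protein-DNA binding is below 10 micromolar; the record names Rev-erb in its text, so the target is in doubt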
# Starred values were filed as active, the others as inactive; i = inactive; . = no result shown.
SMILES,sPLA2-III inh,ARFGAP1 inh,ASAP1 inh,Rev-erbA mod,bovine MsrA act,MsrA inhibitor,Rev-erbA confirm,others
COc1cc(C(=O)Nc2ccc(S(=O)(=O)Nc3ncccn3)cc2)c([N+](=O)[O-])cc1OC,-4,-9,5,-5,-2,3,.,
CCC[C@H]1[C@@H](OC(=O)NCc2cccc(C(F)(F)F)c2)CC[C@@]23CCCN2C(=O)CCC[C@@H]13,-11,.,.,5,.,.,.,
Cc1sc2nc(SCC(=O)NCc3ccco3)n(CCc3ccccc3)c(=O)c2c1C,0,-10,0,61*,-2,0,62*,RORg DNA counter=i
Cc1cccc(OCC(=O)Nc2ccccc2N2CCCC2)c1C,4,-5,-13,-2,-7,-1,.,
COc1cc2cc(C(=O)N(C)Cc3ccccc3)[nH]c2cc1OC,11,13,6,31*,-1,1,12,
COc1ccc(C(=O)c2ccc(N3CCN(C(=O)c4ccc(F)cc4)CC3)c(F)c2)cc1Br,2,3,-8,28*,-8,0,24*,
Cc1ccc2nc(NC(=O)c3ccc(OCC4CCCO4)cc3)sc2c1 (stereo not drawn),-1,-2,-4,31*,-1,1,14,
Cc1c(N2C(=O)/C(=C\c3ccc(N(C)C)cc3)N(C)C2=S)c(=O)n(-c2ccccc2)n1C,2,-8,8,25*,-5,0,20*,
CCOC(=O)c1c(-c2ccc(-c3ccccc3)cc2)csc1NC(=O)c1cccc(N2C(=O)CCC2=O)c1,-6,1,-9,43*,0,-1,29*,
NC(=O)c1cc2cc(Cc3ccccc3Cl)ccc2oc1=O,-1,6,5,20*,-15,0,17,
CC(C)(C)c1nnc(NC(=O)c2ccc3c(c2)OCO3)s1,-1,11,2,1,-9,-1,.,
O=C(c1ccc(F)cc1)c1ccc(-c2ccc(F)cc2)nc1,4,-2,-3,28*,-2,2,12,
Cc1csc2ncc(C(=O)Nc3ccc4c(c3)OCCO4)c(=O)n12,-1,0,10,28*,0,1,14*,
Oc1ccc(Nc2ccccc2F)c2cccnc12,0,.,.,-5,.,.,.,
Cc1ccc(C(=O)OCc2nnc(-c3ccccc3)o2)s1,1,-8,0,-7,-5,1,.,
CCCCCNC(=O)c1c[nH]c2ccc(S(=O)(=O)N3CCC4(CC3)OCCO4)cc2c1=O,0,-7,-16,38*,-8,-1,48*,RORg DNA counter=>40
Cc1ccccc1/C=C1\SC(=S)N(/N=C/c2cc([N+](=O)[O-])ccc2O)C1=O,-3,-1,4,22*,-8,1,4,
Cc1cc(C)c(-c2csc(NC(=O)C3=COCCO3)n2)cc1C,-31,3,9,19*,-2,1,6,
CCC(=O)Nc1ccc(C(=O)n2ccc(C)n2)cc1,-4,-1,4,-5,-4,2,.,
Cc1nn(C(C)C(=O)Nc2sc3c(c2C#N)CCCC3)c(C)c1[N+](=O)[O-] (stereo not drawn),7,1,16,5,0,1,.,
CC(C)C(C#CC1CC1)NCc1ccc2c(c1)OCO2 (stereo not drawn),18,.,.,-1,.,.,.,
CCOC(=O)[C@@]12CN(C(=O)OC(C)(C)C)CC=C1N(Cc1ccc(OC)cc1)C(=O)[C@H]2CC(=O)NCCc1ccccc1OC,-5,.,.,-1,.,.,.,
CCn1c2ccccc2c2cc(C=NNC(=O)c3cc(-c4ccc(OC)cc4)n[nH]3)ccc21,-5,.,.,-7,.,.,.,
Cc1cc(N2CCN(C(C(=O)NC3CCCC3)c3ccco3)CC2)c2ccccc2n1 (stereo not drawn),-3,2,-2,-5,.,1,.,
CC(=O)OCC(=O)[C@@]1(O)CCC2C3CCC4=CC(=O)C=C[C@]4(C)[C@@]3(Cl)[C@@H](Cl)C[C@@]21C (stereo partly drawn),.,.,.,-3,.,.,.,
SMILES,sPLA2-III inh,ARFGAP1 inh,ASAP1 inh,Rev-erbA mod,bovine MsrA act,MsrA inhibitor,Rev-erbA confirm,others
CC(C)CSc1nnc2c3ccccc3n(C)c2n1,4,-14,5,20*,-2,1,15,
C[n+]1ccc(/C=C/c2ccc(Br)cc2)cc1,-1,4,-21,1,-5,1,.,
COc1ccc([C@H]2OC(=O)C[C@H]2C(=O)N2CCN(c3ccccc3Cl)CC2)cc1OC,-4,.,.,5,.,.,.,
COc1ccc(/C=C2\SC(=O)N(CCC(=O)Nc3ccccc3)C2=O)cc1OC,4,7,-4,32*,-4,2,34*,RORg DNA counter=>40
c1cnc(SCC2CCCCC2)c(-c2nc3ccccc3[nH]2)c1,-5,.,.,32*,.,.,33*,RORg DNA counter=>40
C/C=C(/C(=C/C)c1ccc(O)cc1)c1ccc(O)cc1,-24,16,2,31*,1,0,40*,RORg DNA counter=>40
COc1cc(NC(=O)c2c(OC)cccc2OC)ccc1NC(=O)c1cc2ccccc2o1,-5,12,11,-17,-7,2,.,
O=C(Nc1ccc(Cl)cc1)C1Cc2c(-c3cccc(F)c3)ccnc2O1 (stereo not drawn),-9,-5,-7,-4,-4,0,.,
Cc1cc(NC(=O)CSc2ncnc3ccccc23)no1,3,-7,-14,-4,-8,0,.,
COc1ccc2c(C)cc(SCC(=O)Nc3cccnc3Cl)nc2c1,-2,-1,1,59*,-8,0,69*,RORg DNA counter=i
NC(=O)c1ncn([C@@H]2O[C@H](C(=O)N[C@H](Cc3c[nH]c4ccccc34)C(=O)N3CCN(C(=O)C4CC4)CC3)[C@@H](O)[C@H]2O)n1,7,3,9,1,.,4,.,
Cc1cc(Br)ccc1NC(=O)CN1CCN(c2ccccn2)CC1,7,9,-2,2,-1,1,.,
CCCCNC(=O)c1nn2c(C(F)(F)F)cc(-c3ccc(OC)cc3)nc2c1Br,3,-10,-2,48*,-3,0,9,
C[C@@H]1CN([C@H](C)CO)C(=O)CCCn2nncc2CO[C@H]1CN(C)C(=O)c1ccccc1,1,-3,1,11,-1,-1,.,

# Assay outcomes from PubChem.
